GRIN3A LBD mod: NR3A (human) ligand-binding domain modulation; Tm shift relative to glycine control, % at 25 µM; NR3A LBD differential scanning fluorimetry, Tm shift; 0% = protein alone, 100% = glycine-bound protein; AID 1259313; 340,000 compounds, 2.5% hits;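 active = melting temperature shift of at least 10% of the positive control shift, at one fixed dose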
UCH37 inh: inhibitors of human deubiquitinating enzyme UCH37 | purified proteasome/UCH37, Ub-AMC cleavage fluorescence | inhibition, % (test concentration not listed) | 330,000 compounds, 0.33% hits | AID 588478;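 active = mean inhibition over replicate wells above about 20%, limit read from the data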;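 also: 0% = compound-free wells with enzyme and 100% = wells lacking proteasome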
Target sequence (Q9Y5K5 whole entry, looked up): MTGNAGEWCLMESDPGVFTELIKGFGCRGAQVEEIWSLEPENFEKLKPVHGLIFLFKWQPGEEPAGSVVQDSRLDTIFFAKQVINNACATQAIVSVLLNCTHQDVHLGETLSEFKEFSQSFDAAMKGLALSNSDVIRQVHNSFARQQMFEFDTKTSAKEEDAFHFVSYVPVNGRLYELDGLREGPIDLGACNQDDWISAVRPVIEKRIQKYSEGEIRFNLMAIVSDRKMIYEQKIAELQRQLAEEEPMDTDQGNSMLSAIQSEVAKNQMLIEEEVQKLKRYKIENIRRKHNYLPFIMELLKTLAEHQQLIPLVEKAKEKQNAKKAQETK
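Test system – human UCH37 enzyme supplied as purified proteasome complex · Incubation – 30 min preincubation with enzyme, 25 min cleavage at room temperature · Detection – AMC fluorescence from Ub-AMC cleavage, excitation 355 nm, emission 460 nm · Benchmarks – no-proteasome wells (full inhibition) and compound-free wells (no inhibition)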
ATG4B inh: ATG4B (human) cysteine protease inhibition | ATG4B cleavage of LC3-PLA2, NBD-HPC fluorescence, 1 h | inhibition, % at 8.33 µM | 340,000 compounds, 0.51% hits; in the data active = inhibition above about 40%
SENP1 FRET inh: blocks the human SENP1 SUMO protease catalytic domain; Q9P0U3; recombinant SENP1 catalytic domain, CyPet-SUMO1-YPet FRET cleavage; inhibition, % at 10 µM; 360,000 compounds, 0.21% hits; AID 624204;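 active = inhibition at least 30% at 10 µM, raw YFP signal under a set limit, fluorescence ratio 0.5 to 1.5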;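 also: 0% = enzyme with DMSO and 100% = no enzyme wells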
Target sequence (Q9P0U3 419-644 limits assumed): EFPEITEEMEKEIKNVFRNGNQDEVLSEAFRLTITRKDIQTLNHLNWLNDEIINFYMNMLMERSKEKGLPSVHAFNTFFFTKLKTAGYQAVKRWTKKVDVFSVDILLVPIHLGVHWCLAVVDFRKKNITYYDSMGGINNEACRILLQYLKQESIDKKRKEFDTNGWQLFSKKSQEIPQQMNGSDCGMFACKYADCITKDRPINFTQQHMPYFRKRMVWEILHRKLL
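Material – human SENP1 catalytic domain · Input – SENP1 enzyme, 20 pM final · Compound dosing – single concentration of 10 µM compound, 0.5% DMSO final · Timing – enzyme reaction for 50 min at room temperature, dark · Measured by – FRET fluorescence in CFP and YFP emission channels · Control set – no-enzyme wells low, DMSO-plus-enzyme wells high control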
NadD block: blocks S. aureus nicotinate mononucleotide adenylyltransferase; purified NadD enzyme, colorimetric absorbance read-out; AID 602399; 360,000 compounds, 0.78% hits; inhibition, % at 20 µM; in the data active = inhibition above about 26%
SENP1 inh conf: SENP1 (human) inhibition, single concentration confirmation | shares compounds with SENP1 FRET inh | 520 compounds, 34% hits | inhibition, % at 10 µM | recombinant SENP1, CyPet-SUMO1-YPet FRET cleavage; in the data active = inhibition mostly above about 35%, no sharp cut-off; inactive = mostly below about 32%;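 also: 0% = enzyme with DMSO and 100% = no enzyme control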
SENP1 kinetic: confirmation of human SENP1 SUMO protease inhibitors, kinetic | AID 651690 | recombinant SENP1, CyPet-SUMO1-YPet FRET kinetic cleavage | shares compounds with SENP1 FRET inh | 520 compounds, 26% hits | inhibition, % at 10 µM; in the data active = inhibition mostly above about 32%, no sharp cut-off; inactive = mostly below about 29%;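 also: 0% = DMSO with enzyme and 100% = no enzyme substrate only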
The depositor's hits bear a star; x = not tested or not shown. Hits are enriched below; roughly 3.6% of the tested compounds scored in any of these assays.

SMILES | GRIN3A LBD mod | UCH37 inh | ATG4B inh | SENP1 FRET inh | NadD block | SENP1 inh conf | SENP1 kinetic
Cc1cc(N)n2ncc(-c3ccccc3)c2n1 | -23 | -17 | -5 | 1 | 2 | x | x
O=C(O)COc1ccc(C=NNC(=O)C2CCCN2S(=O)(=O)c2ccc(Cl)cc2)cc1 (configuration not stated) | x | -1 | x | x | x | x | x
O=C(O)c1cc(NN=Cc2ccc(-c3ccccc3)cc2)ccc1Cl | x | -26 | x | x | x | x | x
O=c1[nH]c2cc3c(cc2cc1CN(Cc1cccnc1)Cc1nnnn1Cc1ccco1)OCCO3 | 1 | -115 | 2 | -9 | 20 | x | x
CCCCCCn1cnc2c(c1=O)c1nc3ccccc3nc1n2N=Cc1ccco1 | x | -9 | x | x | x | x | x
C[C@@H](NC(=O)C(=O)c1c[nH]c2ccccc12)c1ccccc1 | 0 | 4 | -31 | 3 | -1 | x | x
CCOc1cc(N2CCOCC2)c(OCC)cc1NC(=O)CCS(=O)(=O)c1ccc(Cl)cc1 | 0 | -1 | -15 | 37* | 3 | 14 | 14
O=C(c1ccc([N+](=O)[O-])s1)N1CCc2ccccc21 | 0 | 1 | -2 | 55* | -3 | 11 | 11
CCc1sc(C(=O)Nc2cc(Cl)ccc2N2CCCCC2)cc1C | 1 | -4 | -6 | 3 | 12 | x | x
O=C(CNc1n[nH]c(=O)[nH]c1=O)NN=CC1CC=CCC1 (configuration not stated) | x | 2 | x | x | x | x | x
COc1cc(/C=C2/SC(=S)N(CC(=O)O)C2=O)ccc1OC(=O)c1ccco1 | -3 | 13 | 6 | 32* | 3 | 84* | 65*
O=S(=O)(NCCc1ccccc1)c1cccc(S(=O)(=O)N2CCOCC2)c1 | 2 | -1 | -8 | 0 | -6 | x | x
C(=Nn1cnnc1)c1cccn1-c1ccccc1 | x | 6 | x | x | x | x | x
CC(=O)Nc1ccc(S(=O)(=O)Nc2nc3cc4c(cc3nc2Cl)OCCO4)cc1 | 1 | -392 | -7 | -96 | -2 | x | x
O=C(N1CCOCC1)N1CCC(n2nnc3cc(F)ccc32)CC1 | -2 | 4 | -12 | 30* | 4 | 29 | 14
Cc1sc(-c2ccccn2)nc1OC(=O)c1cccc(Cl)c1Cl | -9 | 3 | 5 | 36* | -2 | 38 | 50*
Oc1ccccc1C=NNc1ccnc(SCc2ccccc2)n1 | x | 11 | x | x | x | x | x
Cc1ccc(-c2ccc(SCC(=O)N3CCN(c4ccccc4)CC3)nn2)cc1 | -2 | -2 | -11 | 32* | 8 | 9 | 13
CCn1cc(C(=O)O)c(=O)c2cc(F)c(N/N=C/c3ccccc3[N+](=O)[O-])cc21 | -6 | x | 4 | 34* | 21 | -4 | 0
CN1C(=O)/C(=C\c2ccc(OC(=O)c3ccco3)cc2)SC1=S | 1 | 3 | 0 | 44* | 5 | 11 | 6
CCOC(=O)C=c1sc(=Cc2ccccc2OC)c(=O)n1CC(=O)N1CCOCC1 | x | 5 | x | x | x | x | x
ON=C(c1ccccc1)c1nccc2ccccc12 | x | 1 | x | x | x | x | x
CCN1/C(=C/C=C2/SC(=Nc3cccc4ncccc34)N(C)C2=O)Sc2ccccc21 | -1 | 8 | 1 | 37* | 7 | 4 | 8
CCOC(=O)c1sc(N=NC2=C(O)CC(C)(C)CC2=O)c(C(=O)OCC)c1C | 1 | 4 | 8 | 56* | 1 | 30 | 20
O=C(NN=Cc1ccc(Br)s1)c1c[nH]c2ccccc12 | x | 6 | x | x | x | x | x
SMILES | GRIN3A LBD mod | UCH37 inh | ATG4B inh | SENP1 FRET inh | NadD block | SENP1 inh conf | SENP1 kinetic
O=C1S/C(=C\c2ccc(O)c([N+](=O)[O-])c2)C(=O)N1c1ccccc1Cl | 2 | x | 9 | 3 | -3 | x | x
Cc1ccc(-c2nc(N/N=C/c3cccc([N+](=O)[O-])c3)c3ccccc3n2)cc1 | 163* | x | -2 | 31* | -1 | 12 | 13
Cc1cc(C)cc(-n2c(C)cc(C=NNC(=O)COc3cccc4cccnc34)c2C)c1 | x | 3 | x | x | x | x | x
Cc1ccccc1NC(=O)c1cccc(C(=O)Nc2ccccc2C)c1 | -2 | 1 | -6 | 0 | 6 | x | x
COc1ccc(C2C(C(C)=O)=C(C)N=c3s/c(=C\c4ccco4)c(=O)n32)c(OC)c1 (configuration not stated) | 2 | x | -6 | 37* | 22 | 41* | 32*
FC(F)(F)c1nc2ccccc2nc1NN=Cc1ccc(Cl)cc1 | x | 5 | x | x | x | x | x
Nc1ccccc1C=C1Cc2ccccc2C1=O | 2 | -1 | 2 | 56* | 0 | 10 | -5
COc1ccccc1C=NNC(=O)c1ccc(NC(=O)c2ccccc2Br)cc1 | x | 1 | x | x | x | x | x
NC(=O)C[n+]1cccc2ccccc21 | 7 | -14 | -5 | 39* | 5 | 9 | 9
OCCNC(=S)Nc1ccc2nsnc2c1 | 5 | 3 | -4 | 36* | 1 | 13 | 17
Cc1nc2ccc(NS(=O)(=O)c3ccc(F)c(F)c3)cc2s1 | 0 | 2 | -35 | 54* | -1 | 37 | 33
COc1ccc(S(=O)(=O)/N=C2\C=C(Nc3ccc(O)cc3)C(=O)c3ccccc32)cc1 | 3 | x | 27 | 2 | 5 | x | x
CC(=O)Nc1ccc(S(=O)(=O)Nc2nc3ccccc3nc2Nc2ccc(O)c(C(=O)O)c2)cc1 | 8 | 12 | 12 | 10 | -7 | x | x
Cc1cc(C=NNC(=O)CC2(C)OCCO2)c(C)n1-c1ccc(Cl)c(Cl)c1 | x | 4 | x | x | x | x | x
COc1cc([C@H]2c3c(cc(OC)c(O)c3OC)C[C@@H](CO)[C@@H]2CO[C@@H]2O[C@H](CO)[C@@H](O)[C@H](O)[C@H]2O)cc(OC)c1O | 0 | -1 | -6 | 40* | 2 | 33* | 22
Cc1cc2cc(C#N)c(SCC(=O)Nc3nonc3C)nc2cc1C | 4 | -16 | 3 | 65* | 1 | 16 | 17
CCCCC(=O)Nc1cccc(C(=O)NN=Cc2ccc(OC)cc2OC)c1 | x | 0 | x | x | x | x | x
CC(=NNC(=O)Cc1cc(=O)[nH][nH]1)c1ccc([N+](=O)[O-])cc1 | x | 6 | x | x | x | x | x
CC1(C)[N+]([O-])=C2C(=NO)c3ccccc3C2=[N+]([O-])C1(C)C | x | 0 | x | x | x | x | x
CCn1cc(C(=O)NCCc2ccc(C)cc2)c(=O)c2cc(S(=O)(=O)N(C)C)ccc21 | -2 | 1 | -2 | x | x | x | x
Cc1ccccc1NC(=O)c1cccc(C(=O)Nc2ccccc2C)n1 | -1 | -33 | -9 | 38* | 12 | -5 | -4
C/C(=N\NC(=O)c1ccccc1F)c1ccc2c(c1)Nc1ccccc1S2 | 10 | x | 6 | 35* | 4 | 60* | 39*
N#CC1=C(N)Oc2cc(Nc3ccccc3)ccc2C1c1ccncc1 (configuration not stated) | -15 | -1 | -6 | 77* | 2 | 31* | 24
CN(N=Cc1cccc2cccnc12)c1ccc([N+](=O)[O-])cc1[N+](=O)[O-] | 0 | x | -2 | 31* | 5 | 35* | 22
O=C(CSc1ccc(Cl)cc1)N1CCN(c2c(Cl)cccc2[N+](=O)[O-])CC1 | 0 | -6 | 39 | 0 | -1 | x | x
Cc1ccc(N(CC(=O)N2CCCCCC2)S(C)(=O)=O)cc1Cl | 1 | 4 | 0 | 4 | -3 | x | x

High-throughput results (PubChem BioAssay)
